pIC50: −log10 of the molar value.
Key:
[1] = system: HT-29; test: Antiproliferative activity against human HT-29 cells after 48 hrs by SRB assay; format: functional, cell-based; conditions: HT-29, 48 h
Summary of the method: (§1)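 SRB assay run as in the NCI screen with slight modifications. Seeding: HT-29 5.0 x 10^3, M21 3.5 x 10^3, MCF7 7.5 x 10^3 cells; cells preincubated 24 h. Drug in DMSO added at 0.75 to 1.0 x 10^5 nM for 48 h. TCA fixation, sulforhodamine B staining, absorbance 530-565 nm. At least two experiments in triplicate; runs accepted only when relative SD < 10%.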

[2] = system: M21; test: Antiproliferative activity against human M21 cells after 48 hrs by SRB assay; format: functional, cell-based; conditions: M21, 48 h; summary of the method: as §1
[3] = system: MCF7; test: Antiproliferative activity against human MCF7 cells after 48 hrs by SRB assay; format: functional, cell-based; conditions: MCF7, 48 h; summary of the method: as §1
[4] = Selectivity ratio of IC50 for human HT-29 cells to IC50 for human MCF7 cells; format: functional
Summary of the method: (§2)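 Ratio is IC50 in reference line over IC50 in sensitive line. […] Cells in DMEM with 5% calf serum at 37 °C. At least two experiments, triplicate cultures; assay accepted when relative SD < 10%.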

[5] = Selectivity ratio of IC50 for human M21 cells to IC50 for human MCF7 cells; format: functional; summary of the method: as §2

pIC50 [1] | pIC50 [3] | Compound | pIC50 [2] | Ratio IC50 [4] | Ratio IC50 [5]
4.46 | 5.60 | CCCCN1CCN(c2ccc(S(=O)(=O)Oc3ccc(OC)cc3)cc2)C1=O | < 4.00 | 14 | >39
< 4.00 | 5.42 | CCCCN1CCN(c2ccc(S(=O)(=O)Oc3ccccc3OC)cc2)C1=O | < 4.00 | >26 | >26
4.19 | 4.07 | CCCN1CCN(c2ccc(S(=O)(=O)Oc3cccc(C)c3)cc2)C1=O | 4.55 | 0.8 | 0.3
5.42 | 5.60 | CCN1CCN(c2ccc(S(=O)(=O)Oc3cccc(Br)c3)cc2)C1=O | 5.47 | 1.5 | 1.4
4.89 | 6.31 | CCCCN1CCN(c2ccc(S(=O)(=O)Oc3cccc(OC)c3)cc2)C1=O | 4.52 | 27 | 61
< 4.00 | 4.89 | CCCN1CCN(c2ccc(S(=O)(=O)Oc3ccccc3OC)cc2)C1=O | < 4.00 | >7.7 | >7.7
6.72 | 6.64 | COc1cc(OC)cc(OS(=O)(=O)c2ccc(N3CCN(C)C3=O)cc2)c1 | 7.09 | 0.9 | 0.4
5.37 | 5.46 | CCN1CCN(c2ccc(S(=O)(=O)Oc3cc(OC)cc(OC)c3)cc2)C1=O | 5.38 | 1.2 | 1.2
4.72 | 4.89 | CCCN1CCN(c2ccc(S(=O)(=O)Oc3cc(Cl)c(Cl)cc3Cl)cc2)C1=O | 4.82 | 1.5 | 1.2
4.64 | 4.48 | CCCN1CCN(c2ccc(S(=O)(=O)Oc3ccc(F)cc3)cc2)C1=O | 4.85 | 0.7 | 0.4
4.37 | 7.24 | CCCCN1CCN(c2ccc(S(=O)(=O)Oc3cc(Br)cc(Br)c3)cc2)C1=O | < 4.00 | 740 | >1700
4.12 | 6.51 | CCCCN1CCN(c2ccc(S(=O)(=O)Oc3cccc(F)c3)cc2)C1=O | < 4.00 | 250 | >320
5.51 | 5.72 | CCN1CCN(c2ccc(S(=O)(=O)Oc3cccc(I)c3)cc2)C1=O | 5.66 | 1.7 | 1.2
4.43 | 4.41 | CCN1CCN(c2ccc(S(=O)(=O)Oc3ccc(OC)c(OC)c3)cc2)C1=O | 4.46 | 1 | 0.9
6.22 | 6.20 | CN1CCN(c2ccc(S(=O)(=O)Oc3cc(Cl)c(Cl)cc3Cl)cc2)C1=O | 6.38 | 1 | 0.7
4.60 | 5.20 | CCCN1CCN(c2ccc(S(=O)(=O)Oc3cccc(OC)c3)cc2)C1=O | 5.00 | 4 | 1.6
4.68 | 6.47 | CCCCN1CCN(c2ccc(S(=O)(=O)Oc3ccc(OC)c(OC)c3)cc2)C1=O | < 4.00 | 61 | >300
5.17 | 5.27 | CCN1CCN(c2ccc(S(=O)(=O)Oc3cccc(Cl)c3)cc2)C1=O | 5.41 | 1.3 | 0.7
6.19 | 6.15 | CCN1CCN(c2ccc(S(=O)(=O)Oc3cc(OC)c(OC)c(OC)c3)cc2)C1=O | 6.06 | 0.9 | 1.2
4.89 | 6.42 | CCCN1CCN(c2ccc(S(=O)(=O)Oc3cccc(Cl)c3)cc2)C1=O | 5.07 | 34 | 23
5.89 | 5.82 | CN1CCN(c2ccc(S(=O)(=O)Oc3cccc(Br)c3)cc2)C1=O | 5.89 | 0.8 | 0.9

More lines, now with the values behind:

Compound | pIC50 [1] | pIC50 [3] | pIC50 [2] | Ratio IC50 [4] | Ratio IC50 [5]
CCCCN1CCN(c2ccc(S(=O)(=O)Oc3cccc(Br)c3)cc2)C1=O | 4.80 | 7.07 | 4.46 | 190 | 410
CCCCN1CCN(c2ccc(S(=O)(=O)Oc3cccc(I)c3)cc2)C1=O | 5.02 | 7.24 | 4.64 | 170 | 400
Cc1ccc(OS(=O)(=O)c2ccc(N3CCN(C)C3=O)cc2)c(C)c1 | 5.52 | 5.60 | 5.74 | 1.2 | 0.7
CCCN1CCN(c2ccc(S(=O)(=O)Oc3ccc(Cl)cc3)cc2)C1=O | 4.82 | 4.74 | 4.47 | 0.8 | 1.9
COc1ccccc1OS(=O)(=O)c1ccc(N2CCN(C)C2=O)cc1 | 4.59 | 4.59 | 4.68 | 1 | 0.8
CCCN1CCN(c2ccc(S(=O)(=O)Oc3cc(OC)cc(OC)c3)cc2)C1=O | 4.80 | 6.57 | 4.48 | 59 | 120
CCCN1CCN(c2ccc(S(=O)(=O)Oc3ccc(C)cc3C)cc2)C1=O | 4.59 | 5.82 | 5.01 | 17 | 6.5
CN1CCN(c2ccc(S(=O)(=O)Oc3cccc(Cl)c3)cc2)C1=O | 5.68 | 5.66 | 5.80 | 0.9 | 0.7
CCCCN1CCN(c2ccc(S(=O)(=O)Oc3cc(Cl)cc(Cl)c3)cc2)C1=O | < 4.00 | 7.22 | 4.24 | >1700 | 970
COc1cccc(OS(=O)(=O)c2ccc(N3CCN(C)C3=O)cc2)c1 | 5.60 | 5.52 | 5.80 | 0.8 | 0.6
Cc1ccccc1OS(=O)(=O)c1ccc(N2CCN(C)C2=O)cc1 | 5.32 | 5.25 | 5.54 | 0.9 | 0.5
COc1cc(OS(=O)(=O)c2ccc(N3CCN(C)C3=O)cc2)cc(OC)c1OC | 7.21 | 6.92 | 7.27 | 0.5 | 0.5
CCCN1CCN(c2ccc(S(=O)(=O)Oc3ccccc3CC)cc2)C1=O | < 4.00 | 5.64 | < 4.30 | >43 | >22
CCN1CCN(c2ccc(S(=O)(=O)Oc3cccc(OC)c3)cc2)C1=O | 4.66 | 4.85 | 5.15 | 1.6 | 0.5
CN1CCN(c2ccc(S(=O)(=O)Oc3c(Cl)cc(Cl)cc3Cl)cc2)C1=O | 5.60 | 5.54 | 5.77 | 0.9 | 0.6
CCCCN1CCN(c2ccc(S(=O)(=O)Oc3cc(F)cc(F)c3)cc2)C1=O | < 4.00 | 6.40 | < 4.00 | >250 | >250

From ChEMBL document CHEMBL4014335, “Activation of Phenyl 4-(2-Oxo-3-alkylimidazolidin-1-yl)benzenesulfonates Prodrugs by CYP1A1 as New Antimitotics Targeting Breast Cancer Cells” (J Med Chem, 2017)
